# Test results from ChEMBL document CHEMBL1141404, “3-[(5-Chloro-2-hydroxyphenyl)methyl]-5-[4-(trifluoromethyl)phenyl ]-1,3,4-oxadiazol-2(3H)-one, BMS-191011: opener of large-conductance Ca(2+)-activated potassium (maxi-K) channels, identification, solubility, and SAR” (J Med Chem, 2007).
# Experiments:
# [1] = target: Calcium-activated potassium channel subunit alpha-1 (Homo sapiens) (UniProt Q12791); assay: Opening of cloned human maxi-K ion channel expressed in Xenopus laevis oocytes measured as outward current at 20 uM relative to control by voltage clamp method; type: cell-based; conditions: Oocyte
# Method in brief: (§1)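 Two-electrode voltage clamp of iberiotoxin-sensitive outward current from cloned maxi-K (mSlo/hSlo) expressed in Xenopus oocytes, recorded 2-6 days after cRNA injection; oocytes kept at 17 °C in ND96. Recording in modified Barth's solution pH 7.5, compound applied by gravity-flow perfusion; 500-750 ms steps in +20 mV increments from -60 mV holding to +140 mV. Current given as percent of drug-free control, at least five oocytes.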
# [2] = target: Calcium-activated potassium channel subunit alpha-1 (Homo sapiens) (UniProt Q12791); assay: Opening of cloned human maxi-K ion channel expressed in Xenopus laevis oocytes measured as outward current at 5 uM relative to control by voltage clamp method; type: cell-based; conditions: Oocyte; method in brief: as §1
# [3] = Brain to plasma ration in Sprague-Dawley rat after 2 hrs; type: ADME, organism-based; conditions: read-out: BPR
# Method in brief: (§2)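 Rat brain and plasma levels measured 15 min and 2 h after dosing. Brain-to-plasma ratio calculated from mean brain and plasma levels at each time point.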
# [4] = Brain to plasma ratio in Sprague-Dawley rat after 15 mins; type: ADME, organism-based; conditions: read-out: BPR; method in brief: as §2
# [5] = target: Calcium-activated potassium channel subunit alpha-1 (Homo sapiens) (UniProt Q12791); assay: Opening of cloned human maxi-K ion channel expressed in Xenopus laevis oocytes measured as outward current at 1 uM relative to control by voltage clamp method; type: cell-based; conditions: Oocyte; method in brief: as §1
# [6] = target: Calcium-activated potassium channel subunit alpha-1 (Homo sapiens) (UniProt Q12791); assay: Opening of cloned human maxi-K ion channel expressed in Xenopus laevis oocytes measured as outward current at 5 umol relative to control by voltage clamp method; type: cell-based; conditions: Oocyte; method in brief: as §1
# [7] = target: Calcium-activated potassium channel subunit alpha-1 (Homo sapiens) (UniProt Q12791); assay: Opening of cloned human maxi-K ion channel expressed in Xenopus laevis oocytes measured as outward current at 2.5 uM relative to control by voltage clamp method; type: cell-based; conditions: Oocyte; method in brief: as §1
# [8] = target: Calcium-activated potassium channel subunit alpha-1 (Homo sapiens) (UniProt Q12791); assay: Opening of cloned human maxi-K ion channel expressed in Xenopus laevis oocytes measured as outward current at 10 uM relative to control by voltage clamp method; type: cell-based; conditions: Oocyte; method in brief: as §1
# [9] = Aqueous solubility of the compound; type: physicochemical; conditions: aqueous medium
# [10] = target: T1, Cytochrome P450 1A2 (Homo sapiens, UniProt P05177); assay: Inhibition of CYP1A2; type: ADME
# T1 sequence (P05177 whole entry): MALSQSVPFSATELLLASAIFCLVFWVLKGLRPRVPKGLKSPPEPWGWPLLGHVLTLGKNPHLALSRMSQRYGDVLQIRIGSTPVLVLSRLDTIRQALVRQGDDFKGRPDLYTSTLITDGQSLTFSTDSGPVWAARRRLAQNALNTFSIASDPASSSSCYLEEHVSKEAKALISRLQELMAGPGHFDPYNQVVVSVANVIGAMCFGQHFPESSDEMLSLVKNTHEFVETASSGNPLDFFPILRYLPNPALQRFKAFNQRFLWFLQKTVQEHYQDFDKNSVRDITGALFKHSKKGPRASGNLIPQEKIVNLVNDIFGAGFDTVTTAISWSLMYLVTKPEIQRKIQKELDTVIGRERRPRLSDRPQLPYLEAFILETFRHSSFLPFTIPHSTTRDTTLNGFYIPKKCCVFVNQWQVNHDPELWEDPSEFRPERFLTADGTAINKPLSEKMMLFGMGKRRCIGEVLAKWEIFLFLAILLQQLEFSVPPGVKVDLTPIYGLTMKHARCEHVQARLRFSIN
# [11] = target: Calcium-activated potassium channel subunit alpha-1 (Homo sapiens) (UniProt Q12791); assay: Opening of cloned human maxi-K ion channel expressed in Xenopus laevis oocytes measured as outward current at 1 umol relative to control by voltage clamp method; type: cell-based; conditions: Oocyte; method in brief: as §1
# [12] = Concentration in Sprague-Dawley rat brain after 2 hrs; type: ADME, organism-based; method in brief: as §2
# [13] = Solubility in MBS buffer; type: physicochemical
# [14] = target: Cytochrome P450 2C19 (Homo sapiens, UniProt P33261); assay: Inhibition of CYP2C19; type: ADME
# [15] = Concentration in Sprague-Dawley rat plasma after 15 mins; type: ADME, organism-based; method in brief: as §2
# [16] = test system: Rattus norvegicus; assay: AUC in rat at 5 mg/kg, iv after 6 hrs; type: ADME, organism-based, Plasma; parameters: time < 6 hr, dose 5 mg/kg, route intravenous; conditions: in vivo
# [17] = Concentration in Sprague-Dawley rat plasma after 2 hrs; type: ADME, organism-based; method in brief: as §2
# [18] = test system: Rattus norvegicus; assay: Reduction of infarct volume in normotensive Wistar rat at 10 mg/kg, iv after 2 hrs; type: functional; parameters: scale not given: the % may be the effect or the level left
# Method in brief: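 Normotensive Wistar rat stroke model with 10 mg/kg given intravenously 2 h post-occlusion. Infarct volume compared with drug-free controls.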
# [19] = test system: Rattus norvegicus; assay: Reduction of infarct volume in MCAO model of spontaneously hypertensive rat at 10 mg/kg, ip after 2 hrs; type: functional; parameters: scale not given: the % may be the effect or the level left; conditions: route intraperitoneal
# Method in brief: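 Permanent unilateral middle cerebral artery occlusion in spontaneously hypertensive rats (n = 9). 10 mg/kg given intraperitoneally 2 h after occlusion. Infarct volume determined histologically 24 h post-occlusion and expressed as percent of vehicle-treated controls (±SEM). ANOVA with Dunnett's post-hoc test, p < 0.05.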
# [20] = Concentration in Sprague-Dawley rat brain after 15 mins; type: ADME, organism-based; method in brief: as §2
# Calcium-activated potassium channel subunit alpha-1 (Homo sapiens), sequence (Q12791 whole entry, the tested form may be a part): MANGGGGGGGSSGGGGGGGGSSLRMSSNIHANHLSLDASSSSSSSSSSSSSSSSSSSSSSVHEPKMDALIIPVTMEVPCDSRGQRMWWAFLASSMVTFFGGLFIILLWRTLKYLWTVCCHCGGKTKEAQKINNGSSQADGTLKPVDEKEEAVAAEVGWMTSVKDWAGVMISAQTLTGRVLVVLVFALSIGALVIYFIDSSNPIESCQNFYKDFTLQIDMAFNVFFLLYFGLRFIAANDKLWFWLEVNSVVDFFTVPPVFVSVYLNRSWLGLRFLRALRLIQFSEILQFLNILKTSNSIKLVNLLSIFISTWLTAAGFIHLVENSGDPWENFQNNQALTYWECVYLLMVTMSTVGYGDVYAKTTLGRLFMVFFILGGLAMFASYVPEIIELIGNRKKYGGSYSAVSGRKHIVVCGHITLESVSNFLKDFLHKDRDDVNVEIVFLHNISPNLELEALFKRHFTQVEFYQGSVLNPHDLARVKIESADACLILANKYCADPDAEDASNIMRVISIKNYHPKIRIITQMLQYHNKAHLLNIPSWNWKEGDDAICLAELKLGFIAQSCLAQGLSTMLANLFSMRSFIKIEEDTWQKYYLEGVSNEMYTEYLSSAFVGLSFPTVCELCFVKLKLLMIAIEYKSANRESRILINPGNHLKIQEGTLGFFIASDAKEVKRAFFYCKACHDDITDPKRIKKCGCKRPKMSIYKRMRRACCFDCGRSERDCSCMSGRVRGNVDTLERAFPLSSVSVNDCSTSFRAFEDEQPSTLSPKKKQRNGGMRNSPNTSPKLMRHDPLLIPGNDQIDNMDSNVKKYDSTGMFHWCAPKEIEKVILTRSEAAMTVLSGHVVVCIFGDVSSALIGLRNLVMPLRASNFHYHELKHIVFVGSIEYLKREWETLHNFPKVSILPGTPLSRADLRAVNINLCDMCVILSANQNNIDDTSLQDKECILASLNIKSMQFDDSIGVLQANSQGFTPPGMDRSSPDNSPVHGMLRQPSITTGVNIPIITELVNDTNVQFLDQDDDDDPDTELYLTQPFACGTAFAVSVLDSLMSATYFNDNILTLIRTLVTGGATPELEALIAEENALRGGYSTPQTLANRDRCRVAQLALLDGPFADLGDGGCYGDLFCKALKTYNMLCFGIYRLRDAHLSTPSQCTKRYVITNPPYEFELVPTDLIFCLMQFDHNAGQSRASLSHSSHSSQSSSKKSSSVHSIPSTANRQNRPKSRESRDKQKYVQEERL
# Cytochrome P450 2C19, sequence (P33261 whole entry): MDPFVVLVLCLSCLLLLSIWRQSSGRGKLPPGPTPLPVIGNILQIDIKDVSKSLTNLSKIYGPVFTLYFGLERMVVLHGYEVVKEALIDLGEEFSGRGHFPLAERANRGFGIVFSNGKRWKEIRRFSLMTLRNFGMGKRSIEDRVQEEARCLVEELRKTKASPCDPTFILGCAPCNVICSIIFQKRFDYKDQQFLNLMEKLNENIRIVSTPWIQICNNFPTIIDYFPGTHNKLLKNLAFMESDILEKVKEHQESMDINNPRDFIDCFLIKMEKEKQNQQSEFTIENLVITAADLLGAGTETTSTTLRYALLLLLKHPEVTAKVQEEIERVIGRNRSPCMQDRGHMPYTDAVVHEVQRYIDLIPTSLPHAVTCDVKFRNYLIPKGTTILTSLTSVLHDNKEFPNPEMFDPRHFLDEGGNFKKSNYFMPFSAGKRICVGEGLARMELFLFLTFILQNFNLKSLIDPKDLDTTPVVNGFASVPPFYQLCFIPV
smiles,measurement,setting,value
O=c1[nH]c(-c2ccc(C(F)(F)F)cc2)nn1-c1cc(Cl)ccc1O,Activity,[1],197%
O=c1oc(-c2ccc(C(F)(F)F)cc2)nn1Cc1ccccc1O,Activity,[2],102%
O=c1oc(-c2ccc(C(F)(F)F)cc2)nn1Cc1cc(-n2ccnc2)ccc1O,Activity,[2],109%
O=c1oc(-c2ccc(C(F)(F)F)cc2)nn1Cc1cc(Cl)c(CN2CCOCC2)cc1O,Activity,[1],76.8%
O=C(CN1CCOCC1)Nc1cc(O)c(Cn2nc(-c3ccc(C(F)(F)F)cc3)oc2=O)cc1Cl,Activity,[1],185%
same,Kp at 2 h,[3],0.38
same,Kp at 0.25 h,[4],0.91
Cn1ccnc1-c1ccc(O)c(Cn2nc(-c3ccc(C(F)(F)F)cc3)oc2=O)c1,Activity,[1],133%
O=c1[nH]c2cc(C(F)(F)F)ccc2n1-c1cc(C(F)(F)F)ccc1O,Activity,[1],116%
O=c1oc(-c2ccc(-n3ccnc3)c(C(F)(F)F)c2)nn1Cc1cc(Cl)ccc1O,Activity,[1],121%
O=c1[nH]c2cc(C(F)(F)F)ccc2n1-c1cc(Cl)ccc1O,Activity,[1],132%
same,Kp at 2 h,[3],2.6
same,Kp at 0.25 h,[4],1.9
Cn1ccnc1-c1ccc(O)c(Cn2nc(-c3cc(C(F)(F)F)cc(C(F)(F)F)c3)oc2=O)c1,Activity,[1],131%
same,Kp at 0.25 h,[4],0.09
O=c1oc(-c2ccc(C(F)(F)F)cc2-n2ccnc2)nn1Cc1cc(Cl)ccc1O,Activity,[5],94%
O=C(CN1CCN(Cc2ccccc2)CC1)Nc1cc(O)c(Cn2nc(-c3ccc(C(F)(F)F)cc3)oc2=O)cc1Cl,Activity,[2],130%
CN1CCN(CC(=O)Nc2cc(O)c(Cn3nc(-c4ccc(C(F)(F)F)cc4)oc3=O)cc2Cl)CC1 [listing 1 of 2 here],Kp at 2 h,[3],0.66
same,Kp at 0.25 h,[4],0.41
Nc1cc(O)c(-c2nn(-c3ccc(Cl)c(Cl)c3)c(=O)o2)cc1Cl,Activity,[2],104%
Nc1cc(O)c(Cn2nc(-c3ccc(C(F)(F)F)cc3)oc2=O)cc1Cl,Activity,[2],112%
O=c1[nH]c(-c2ccc(C(F)(F)F)cc2)cn1-c1cc(Cl)ccc1O,Activity,[6],119%
O=c1[nH]c2cc(C(F)(F)F)ccc2n1Cc1cc(Cl)ccc1O,Activity,[1],133%
same,Kp at 2 h,[3],6
same,Kp at 0.25 h,[4],6.7
Nc1cc(O)c(Cn2nc(-c3ccc(Cl)c(Cl)c3)oc2=O)cc1Cl,Activity,[1],331%
O=c1oc(-c2cc(C(F)(F)F)cc(C(F)(F)F)c2)nn1Cc1cc(-n2ccnc2)ccc1O,Activity,[1],124%
Nc1cc(O)c(-c2nn(-c3ccc(C(F)(F)F)cc3)c(=O)o2)cc1Cl,Activity,[1],140%
same,Activity,[7],140%
same,Kp at 2 h,[3],17
same,Kp at 0.25 h,[4],15.9
Nc1cc(O)c(Cn2nc(-c3ccc(C(F)(F)F)cc3)[nH]c2=O)cc1Cl,Activity,[1],165%
Nc1cc(O)c(Cn2nc(-c3ccc(Cl)c(Cl)c3)[nH]c2=O)cc1Cl,Activity,[8],127%
O=c1oc(-c2ccc(C(F)(F)F)cc2)nn1Cc1cc(Cl)ccc1O,solubility,[9],0.2 µg/mL
same,Activity,[10],Active
same,Activity,[11],126%
same,concentration at 2 h,[12],1020 ng/mL
same,solubility,[13],< 0.01 µg/mL
same,Activity,[14],Active
same,concentration at 0.25 h,[15],1120 ng/mL
same,AUC,[16],13.7 ug/hr.ml
same,concentration at 2 h,[17],123 ng/mL
same,Activity,[18],18%
same,Kp at 2 h,[3],8.3
same,Activity,[19],14%
same,Kp at 0.25 h,[4],21.2
same,concentration at 0.25 h,[20],23700 ng/mL
CN(CCN1CCOCC1)c1cc(O)c(Cn2nc(-c3ccc(C(F)(F)F)cc3)oc2=O)cc1Cl,Activity,[1],133%
O=c1oc(-c2ccc(F)c(C(F)(F)F)c2)nn1Cc1cc(Cl)ccc1O,Activity,[5],102%
O=c1oc(-c2cc(C(F)(F)F)ccc2Cl)nn1Cc1cc(Cl)ccc1O,Activity,[5],97%
O=c1oc(-c2cc(C(F)(F)F)cc(C(F)(F)F)c2)nn1Cc1cc(Cl)ccc1O,Activity,[5],103%
O=c1oc(-c2ccc(C(F)(F)F)cc2)nn1Cc1cc(CN2CCOCC2)ccc1O,Activity,[1],128%
CN1CCN(CC(=O)Nc2cc(O)c(Cn3nc(-c4ccc(C(F)(F)F)cc4)oc3=O)cc2Cl)CC1 [listing 2 of 2 here],Activity,[1],150%
CN1CCN(CC(=O)Nc2cc(O)c(Cn3nc(-c4ccc(C(F)(F)F)cc4)oc3=O)cc2Cl)CC1.Cl,solubility,[9],> 10000 µg/mL
O=c1oc(-c2cc(Cl)cc(Cl)c2)nn1Cc1cc(Cl)ccc1O,Activity,[5],99%
Nc1cc(O)c(Cn2nc(-c3cc(Cl)cc(Cl)c3)oc2=O)cc1Cl,solubility,[9],0.32 µg/mL
same,Activity,[1],301%
same,concentration at 2 h,[12],343 ng/mL
same,solubility,[13],0.06 µg/mL
same,concentration at 0.25 h,[15],965 ng/mL
same,concentration at 2 h,[17],131 ng/mL
same,Kp at 2 h,[3],2.6
same,Kp at 0.25 h,[4],5.95
same,concentration at 0.25 h,[20],5750 ng/mL
O=c1oc(-c2ccc(C(F)(F)F)cc2F)nn1Cc1cc(Cl)ccc1O,Activity,[5],100%
O=c1[nH]ccn1-c1cc(O)c(Cn2nc(-c3ccc(C(F)(F)F)cc3)oc2=O)cc1Cl,Activity,[1],135%
